Assay results collected from several papers.
Each line is one published result; the experiments were not run side by side.
Matrix: plasma

SMILES | test system | conditions | AUC(0-t)
Cc1cc(-c2nccc3c2ccn3CC(=O)Nc2ccc(-c3cnccn3)cn2)ccn1 | human | oral, 7 mg, single dose | 0.498 µM·h
C[C@@H](Oc1ccc(S(C)(=O)=O)cc1C(=O)N1C[C@@H]2C[C@]2(c2cc(C(F)(F)F)on2)C1)C(F)(F)F | human | oral, 10 mg, single dose, fasted | 1.61 µM·h
CC(=O)N(C)[C@H]1CCN(C(=O)c2cnc3c(c2)C[C@](C)(c2ccc(F)cc2)N3)C1 | male human | oral, 15 mg, multiple doses, once daily | 1.88 µM·h
CC(C)n1c(C2CCNCC2)nc2c([N+](=O)[O-])c(Br)c(Br)cc21 | human | oral, 25 mg, patients | 152 ng·h/mL
COc1ccc2c(c1)CN(C(=O)CCN1CCC(Cc3ccccc3)CC1)CC[S@@+]2[O-] | male human | intravenous, 0.05 mg/kg, healthy volunteers | 241 ng·h/mL
C=CC(=O)NC1CCN(c2ncc3ncnc(Nc4ccc(Oc5ccc6c(c5)ncn6C)c(C)c4)c3n2)CC1 | male human | intravenous, 100 µg, healthy volunteers | 0.00262 µM·h
OC[C@H]1O[C@@H](c2cc(Cc3ccc(C4CC4)cc3)c(Cl)c3c2CCO3)[C@H](O)[C@@H](O)[C@@H]1O | human | oral, 0.3 mg, single dose, fasted | 26.5 ng·h/mL
COc1ccc(-c2c(Nc3ccccn3)[nH]c3c(C4=CCCCC4)c(-c4ccccc4)nn3c2=O)cc1 | human | oral, 50 mg once daily, multiple doses, steady state, patients | 33400 ng·h/mL
CC(=O)O[C@H]1C(=O)[C@@]2(C)[C@H]([C@H](OC(=O)c3ccccc3)[C@]3(O)C[C@H](OC(=O)[C@H](O)[C@@H](NC(=O)c4ccccc4)c4ccccc4)C(C)=C1C3(C)C)[C@]1(OC(C)=O)CO[C@@H]1C[C@@H]2O | human | intravenous, 80 mg/m² | 3.25 µM·h
